Read-outs that look alike come from different tables or passages of the source.
What was measured:
Format in all cases: cell-based
[1] = test system: MCF-7 (human breast adenocarcinoma) cells; test: MTT in vitro cytotoxicity assay, MCF-7; details: read-out: IC50 (μM) MCF-7
How it was run: (§1)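 Cells grown in DMEM with 10% FBS, penicillin/streptomycin, 37°C, 5% CO2. Seeded at 10,000 (MCF-7), 5,000 (SW-1990) or 6,000 (SMMC-7721) per well for 24 h. Test compound in DMSO, diluted in medium (0.1% DMSO), given at 1.95–250 μM final for 48 h. MTT (5 mg/mL, 10% v/v) added for 4 h; formazan dissolved in DMSO; A570 read, 630 nm background. % inhibition calculated versus 0.1% DMSO control; IC50 from viability–dose plot; at least triplicate, mean ± SD.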

[2] = test system: SMMC-7721 (human liver carcinoma) cells; test: MTT in vitro cytotoxicity assay, SMMC-7721; details: read-out: IC50 (μM) SMMC-7721
How it was run: as §1

[3] = test system: SW-1990 (human pancreatic carcinoma) cells; test: MTT in vitro cytotoxicity assay, SW-1990; details: for IC50: read-out: IC50 (μM) SW-1990
How it was run: as §1

[4] = test system: Human umbilical vein endothelial cell (HUVEC); test: MTT in vitro cytotoxicity assay, HUVEC; details: for selectivity toward the normal cell line HUVEC compared with berberine: cancer cell lines versus HUVEC
How it was run: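 HUVEC used at passages 1–7, grown in endothelial basal medium with 3% FBS growth supplement. Seeded at 5,000 cells/well and held 24 h at 37°C, 5% CO2. Test compound in DMSO, diluted in medium (0.1% DMSO final), given at 1.95–250 μM for 48 h. MTT added for 4 h, formazan dissolved in DMSO, absorbance read at 570 nm less 630 nm. IC50 from viability versus dose; at least triplicate, mean ± SD.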

[5] = MTT assay after 48 hours of drug exposure, mean ± SD

In the case of `COc1ccc2cc3[n+](cc2c1OCCc1cn(Cc2ccc(Br)cc2)nn1)CCc1cc2c(cc1-3)OCO2` [Compound 13, 9-O-[1-(4-bromobenzyl)-4-ethyl-1H-1,2,3-triazole] berberine chloride], the IC50 [1, 5] is reported as 47.1 ± 6.93 µM, the IC50 [2, 5] is reported as 20 ± 2.37 µM and the IC50 [3, 5] is reported as 30.4 ± 4.89 µM.
With `COc1ccc2cc3[n+](cc2c1OCCc1cn(Cc2ccc(Cl)c(Cl)c2)nn1)CCc1cc2c(cc1-3)OCO2.[Cl-]` [Compound 35, 9-O-[1-(3,4-dichlorobenzyl)-4-ethyl-1H-1,2,3-triazole] berberine chloride] the IC50 [1, 5] was 30.8 ± 4.32 µM, the IC50 [2, 5] was 16.1 ± 2.92 µM and the IC50 [3, 5] was 20.4 ± 2.35 µM. For the same compound, the “IC50 against HUVECs relative to compound 32” value ([4]; ratio to compound 32 IC50) was “four times lower than that of 32”.
“9-O-[1-(4-fluorobenzyl)-4-ethyl-1H-1, 2, 3-triazole] berberine chloride [Compound 7]” gave an IC50 [1, 5] of 73.5 ± 10.2 µM, an IC50 [2, 5] of 54.6 ± 5.98 µM and an IC50 [3, 5] of 53.6 ± 6.33 µM.
With “9-O-[1-(2-methylbenzyl)-4-ethyl-1H-1, 2, 3-triazole] berberine chloride [Compound 14]” the IC50 [1, 5] was 40.8 ± 5.92 µM, the IC50 [2, 5] was 19.9 ± 2.33 µM and the IC50 [3, 5] was 23.7 ± 3.47 µM. For the same compound, the “selectivity toward the normal cell line HUVEC compared with berberine” value [4] was “much better selectivity than berberine”.
Compound “9-O-[1-(2-fluorobenzyl)-4-ethyl-1H-1, 2, 3-triazole] berberine chloride [Compound 5]” has an IC50 [1, 5] of 75 ± 9.35 µM, an IC50 [2, 5] of 44.5 ± 4.88 µM and an IC50 [3, 5] of 64 ± 8.46 µM.
With `COc1ccc2cc3[n+](cc2c1OCCc1cn(Cc2ccc(C(F)(F)F)cc2)nn1)CCc1cc2c(cc1-3)OCO2` [Compound 21, 9-O-[1-(4-(trifluoromethyl)benzyl-4-ethyl-1H-1,2,3-triazole]berberine chloride] the IC50 [1, 5] was 68.1 ± 7.56 µM, the IC50 [2, 5] was 23.3 ± 2.63 µM and the IC50 [3, 5] was 36.8 ± 3.45 µM.
`COC(=O)c1ccc(Cn2cc(CCOc3c(OC)ccc4cc5[n+](cc34)CCc3cc4c(cc3-5)OCO4)nn2)cc1` [Compound 25, 9-O-[1-(4-methyl formatebenzyl)-4-ethyl-1H-1,2,3-triazole] berberine chloride] showed an IC50 [1, 5] of 249 ± 20.1 µM, an IC50 [2, 5] of 53.5 ± 5.84 µM and an IC50 [3, 5] of 165 ± 18.9 µM.
Compound `COc1ccc2cc3[n+](cc2c1OC)CCc1cc2c(cc1-3)OCO2` [BBR, berberine, reference compound] has an IC50 ([1]; Homo sapiens, MCF7, 48 h) of 122 ± 11.3 µM, an IC50 ([2]; Homo sapiens, SMMC-7721, 48 h) of 68.1 ± 7.76 µM and an IC50 ([3]; Homo sapiens, SW1990, 48 h) of 27.6 ± 3.04 µM. The inhibition at 62.5 µM ([3]; Homo sapiens, SW1990, read-out: inhibition against SW-1990 cell growth) was > 50% and the IC50 ([4]; Homo sapiens, HUVEC, 48 h, read-out: IC50 (μM) HUVEC) was 18.3 ± 2.31 µM.
`COc1ccc2cc3[n+](cc2c1OCCc1cn(Cc2ccc(F)c(F)c2)nn1)CCc1cc2c(cc1-3)OCO2` [Compound 29, 9-O-[1-(3,4-difluorobenzyl)-4-ethyl-1H-1,2,3-triazole] berberine chloride] gave an IC50 [1, 5] of 81.2 ± 10.4 µM, an IC50 [2, 5] of 43.8 ± 5.32 µM and an IC50 [3, 5] of 38.5 ± 4.65 µM.
Work on “9-O-[1-(3-fluorobenzyl)-4-ethyl-1H-1, 2, 3-triazole] berberine chloride [Compound 6]” yielded an IC50 [1, 5] of 69.9 ± 8.73 µM, an IC50 [2, 5] of 51.5 ± 6.03 µM and an IC50 [3, 5] of 62.6 ± 7.85 µM.
`COc1ccc2cc3[n+](cc2c1OCCc1cn(Cc2cccc(C(F)(F)F)c2)nn1)CCc1cc2c(cc1-3)OCO2` [Compound 20, 9-O-[1-(3-(trifluoromethyl)benzyl-4-ethyl-1H-1,2,3-triazole]berberine chloride] showed an IC50 [1, 5] of 86.2 ± 10.5 µM, an IC50 [2, 5] of 32.2 ± 5.2 µM and an IC50 [3, 5] of 39.3 ± 3.76 µM.
For `COc1ccc2cc3[n+](cc2c1OCCc1cn(Cc2ccc(C)cc2)nn1)CCc1cc2c(cc1-3)OCO2.[Cl-]` [Compound 15, 9-O-[1-(4-methylbenzyl)-4-ethyl-1H-1,2,3-triazole] berberine chloride], the IC50 [1, 5] was 37.8 ± 4.66 µM, the IC50 [2, 5] was 39.4 ± 4.98 µM and the IC50 [3, 5] was 32 ± 4.23 µM. The “selectivity toward the normal cell line HUVEC compared with berberine” value [4] was “much better selectivity than berberine”.
Compound `COc1ccc2cc3[n+](cc2c1OCCc1cn(Cc2ccc(F)cc2F)nn1)CCc1cc2c(cc1-3)OCO2` [Compound 27, 9-O-[1-(2,4-difluorobenzyl)-4-ethyl-1H-1,2,3-triazole] berberine chloride] has an IC50 [1, 5] of 70.7 ± 6.45 µM, an IC50 [2, 5] of 35.9 ± 4.76 µM and an IC50 [3, 5] of 69 ± 9.33 µM.
`COc1ccc2cc3[n+](cc2c1OCCc1cn(Cc2cc(Cl)ccc2Cl)nn1)CCc1cc2c(cc1-3)OCO2` [Compound 33, 9-O-[1-(2,5-dichlorobenzyl)-4-ethyl-1H-1,2,3-triazole] berberine chloride] gave an IC50 [1, 5] of 65.5 ± 7.22 µM, an IC50 [2, 5] of 24.2 ± 3.48 µM and an IC50 [3, 5] of 38.6 ± 4.57 µM.
